Reference: ChEMBL document CHEMBL1157507, “Design, synthesis, and evaluation of novel mutual prodrugs (hybrid drugs) of all-trans-retinoic acid and histone deacetylase inhibitors with enhanced anticancer activities in breast and prostate cancer cells in vitro” (J Med Chem, 2008)

Columns and labels:
MDA-MB-231 = experiment: Growth inhibition of human MDA-MB-231 cells after 5 days by MTT assay; type: functional; settings: MDA-MB-231, 120 h
MCF7 [1] = experiment: Growth inhibition of human MCF7 cells expressing HOX-B7 after 5 days by MTT assay; type: functional; settings: MCF7, 120 h
MCF7 [2] = experiment: Growth inhibition of human tamoxifen-resistant MCF7 cells after 5 days by MTT assay; type: functional; settings: MCF7, 120 h
Serum = experiment: Stability in 80% human serum in 0.02 M phosphate buffer at pH 7.2 after 24 hrs; type: ADME, cell-free; settings: pH 7.2, 24 h
Method in brief: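 Each agent was incubated 24 h at 37 °C in 80% human serum containing 20% 0.02 M phosphate buffer, pH 7.2. Samples were extracted and analysed by reverse-phase C18 HPLC with photodiode-array detection: 350 nm for ATRA and prodrugs, 245 nm for HDIs. The gradient ran from 20 mM ammonium acetate/methanol (50:50) to methanol at 0.8 mL/min.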

MCF7 [3] = experiment: Growth inhibition of human MCF7 cells after 5 days by MTT assay; type: functional; settings: MCF7, 120 h
PC-3 [4] = experiment: Growth inhibition of human PC3 cells after 5 days by MTT assay; type: functional; settings: PC-3, 120 h
Method in brief: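 PC-3 cells in RPMI 1640 with 10% FBS and 1% penicillin/streptomycin (37 °C, 5% CO2) were seeded at 2 × 10⁴/well and allowed to adhere 24 h. They were dosed over a concentration range in 10% DMSO/90% ethanol for 5 days, with drug and medium renewed on day 3. MTT (0.5 mg/mL) was added for 2 h, formazan dissolved in DMSO, and A560 read. Triplicate wells, ≥3 experiments; GI50 from nonlinear regression.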

MCF7 [5] = experiment: Growth inhibition of long-term letrozole cultured human MCF7 cells after 5 days by MTT assay; type: functional; settings: MCF7, 120 h
PC-3 [6] = experiment: Growth inhibition of human PC3 cells at 20 uM after 5 days by MTT assay; type: functional; settings: PC-3, 120 h
Method in brief: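 PC-3 cells in RPMI 1640 with 10% FBS were seeded at 2 × 10⁴/well, adhered 24 h, then given a single 20 µM concentration in 10% DMSO/90% ethanol for 5 days, with renewal on day 3. Growth was read by MTT (0.5 mg/mL, 2 h, formazan in DMSO, A560). Triplicate wells; at least three independent experiments.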

| SMILES | GI50 (MDA-MB-231) | GI50 (MCF7 [1]) | GI50 (MCF7 [2]) | Stability (Serum) | GI50 (MCF7 [3]) | GI50 (PC-3 [4]) | GI50 (MCF7 [5]) | inhibition at 20 µM (PC-3 [6]) |
| --- | --- | --- | --- | --- | --- | --- | --- | --- |
| CC1=C(/C=C/C(C)=C/C=C/C(C)=C/C(=O)Oc2ccc(COC(=O)Nc3ccccc3NC(=O)c3ccc(CNC(=O)OCc4cccnc4)cc3)cc2)C(C)(C)CCC1 | 0.17 µM | 0.72 µM | 0.21 µM | Stable | 0.06 µM | 0.18 µM | – | – |
| CC1=C(/C=C/C(C)=C/C=C/C(C)=C/C(=O)OCOC(=O)NCC(=O)Nc2ccccc2NC(=O)c2ccc(CNC(=O)OCc3cccnc3)cc2)C(C)(C)CCC1 | 0.94 µM | 0.006 µM | 0.02 µM | – | 0.15 µM | 0.04 µM | 0.02 µM | – |
| CC(=O)Nc1ccc(C(=O)Nc2ccccc2NC(=O)OCc2ccc(OC(=O)/C=C(C)/C=C/C=C(C)/C=C/C3=C(C)CCCC3(C)C)cc2)cc1 | 0.02 µM | 8.13 µM | 0.08 µM | Stable | 0.52 µM | 0.87 µM | – | – |
| CCCC(=O)[O-].[Na+] [SODIUM BUTYRATE] | > 1000 µM | – | – | – | – | 72.4 µM | – | – |
| CC(=O)Nc1ccc(C(=O)Nc2ccccc2N)cc1 [TACEDINALINE] | 0.17 µM | – | – | – | – | 0.29 µM | – | – |
| CC1=C(/C=C/C(C)=C/C=C/C(C)=C/C(=O)O)C(C)(C)CCC1 [TRETINOIN] | 10.8 µM | – | – | – | – | 7.6 µM | – | – |

Further lines, with some results ahead:

| GI50 (MDA-MB-231) | GI50 (MCF7 [1]) | GI50 (MCF7 [2]) | Stability (Serum) | GI50 (MCF7 [3]) | GI50 (PC-3 [4]) | GI50 (MCF7 [5]) | SMILES | inhibition at 20 µM (PC-3 [6]) |
| --- | --- | --- | --- | --- | --- | --- | --- | --- |
| 0.01 µM | – | – | Stable | – | 1.02 µM | – | CCCC(=O)OCc1ccc(OC(=O)/C=C(C)/C=C/C=C(C)/C=C/C2=C(C)CCCC2(C)C)cc1 | 80% |
| 0.63 µM | 1.2 µM | 0.17 µM | Stable | 0.25 µM | 4.27 µM | – | CC(=O)Nc1ccc(C(=O)Nc2ccccc2NC(=O)CNC(=O)OCOC(=O)/C=C(C)/C=C/C=C(C)/C=C/C2=C(C)CCCC2(C)C)cc1 | – |
| – | – | – | Stable | – | – | – | NCC(=O)Nc1ccccc1NC(=O)c1ccc(CNC(=O)OCc2cccnc2)cc1 | – |
